In ChEMBL document CHEMBL3352362, “Discovery of a novel, first-in-class, orally bioavailable azaindole inhibitor (VX-787) of influenza PB2” (J Med Chem, 2014):

Experiments:
Influenza A virus [1] = test: Antiviral activity against Influenza A virus (A/Puerto Rico/8/1934(H1N1)) infected in MDCK cells assessed as cell protection after 72 hrs by cytopathic effect assay; type: functional, organism-based
Procedure, shortened: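 MDCK cells incubated with test compound and influenza A virus for 72 h (3-day CPE format). Cell viability read by an ATP end point. EC50 is the concentration giving 50% cell protection; mean of N = 3 or greater.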

Influenza A virus [2] = test: Antiviral activity against Influenza A virus (A/Puerto Rico/8/1934(H1N1)) infected in cells assessed as reduction in multiplication of virus-specific RNA molecules using branched-chain DNA; type: functional
Procedure, shortened: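 Viral RNA replication in infected cells quantified by the bDNA QuantiGene method with strand-specific probes for positive- or negative-strand RNA. EC90 is the compound concentration giving viral RNA levels equal to 10% of control wells.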

[3] = biological target: Polymerase basic protein 2 (Influenza A virus (strain A/Puerto Rico/8/1934 H1N1), UniProt P03428); test: Binding affinity to influenza A virus (A/Puerto Rico/8/1934(H1N1)) PB2 by competition binding fluorescence polarization (FP) assay
Procedure, shortened: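 Fluorescence polarization competition binding assay measuring affinity for the cap-binding domain of the PB2 subunit.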

[4] = Clearance in rat at 3 mg/kg, iv; type: ADME, organism-based; parameters: dose 3 mg/kg, route intravenous; settings: in vivo
[5] = Half life in rat at 3 mg/kg, iv; type: ADME, organism-based; parameters: dose 3 mg/kg, route intravenous; settings: in vivo
[6] = AUC in rat at 3 mg/kg, po; type: ADME, organism-based; parameters: dose 3 mg/kg, route oral; settings: plasma
[7] = Cmax in rat at 3 mg/kg, po; type: ADME, organism-based; parameters: dose 3 mg/kg, route oral; settings: in vivo
[8] = Oral bioavailability in rat at 3 mg/kg; type: ADME, organism-based; settings: in vivo
[9] = AUC in mouse at 30 mg/kg; type: ADME, organism-based; parameters: dose 30 mg/kg; settings: plasma
[10] = Cmax in mouse at 30 mg/kg; type: ADME, organism-based; parameters: dose 30 mg/kg; settings: in vivo

Sequence of Polymerase basic protein 2 (P03428 whole entry, the tested form may be a part): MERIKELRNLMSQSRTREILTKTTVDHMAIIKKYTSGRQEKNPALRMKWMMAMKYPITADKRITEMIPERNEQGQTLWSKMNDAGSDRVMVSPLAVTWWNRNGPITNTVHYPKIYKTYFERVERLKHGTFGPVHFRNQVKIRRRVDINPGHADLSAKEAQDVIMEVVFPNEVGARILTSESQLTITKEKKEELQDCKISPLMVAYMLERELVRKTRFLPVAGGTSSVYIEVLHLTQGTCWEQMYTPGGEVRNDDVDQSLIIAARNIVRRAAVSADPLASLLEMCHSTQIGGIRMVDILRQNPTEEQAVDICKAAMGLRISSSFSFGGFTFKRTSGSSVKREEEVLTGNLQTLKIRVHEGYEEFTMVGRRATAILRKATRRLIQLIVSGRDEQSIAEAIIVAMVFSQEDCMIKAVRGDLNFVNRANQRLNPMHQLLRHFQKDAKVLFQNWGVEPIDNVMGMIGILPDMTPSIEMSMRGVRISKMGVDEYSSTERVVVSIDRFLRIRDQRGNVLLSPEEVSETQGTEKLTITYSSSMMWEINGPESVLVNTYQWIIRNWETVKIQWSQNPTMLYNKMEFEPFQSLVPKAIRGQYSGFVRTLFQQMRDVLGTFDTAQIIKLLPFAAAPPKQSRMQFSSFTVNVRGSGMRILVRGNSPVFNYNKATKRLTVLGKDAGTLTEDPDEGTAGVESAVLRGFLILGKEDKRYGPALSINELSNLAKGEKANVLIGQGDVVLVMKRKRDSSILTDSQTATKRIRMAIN

Structure (SMILES) | EC50 (Influenza A virus [1]) [nM] | EC90 (Influenza A virus [2]) [nM] | Kd [3] [nM] | clearance [4] [mL/min/kg] | half-life [5] [min] | AUC [6] [ng·h/mL] | Cmax [7] [ng/mL] | bioavailability [8] [%] | AUC [9] [ng·h/mL] | Cmax [10] [ng/mL]
NC(=O)CN1CCC[C@H](Nc2nc(-c3c[nH]c4ncc(Cl)cc34)ncc2F)C1 | 81 | 20 | 80 | 182 |  |  |  |  |  | 
O=C(N[C@@H]1CCC[C@H](Nc2nc(-c3c[nH]c4ncc(Cl)cc34)ncc2F)C1)N1CCOCC1 | 2 | 5 | 500 | 59 |  |  |  |  |  | 
C[C@]1(C(=O)O)CCCC[C@@H]1Nc1nc(-c2c[nH]c3ncc(Cl)cc23)ncc1F (racemic) | 11 | 59 | < 2 | 24 | 192 | 2200 | 200 | 82 | 2400 | 1300
N[C@H]1CCCC[C@@H]1Nc1nc(-c2c[nH]c3ncc(Cl)cc23)ncc1F | 620 | 2480 | 90 |  |  |  |  |  |  | 
CC(=O)N1CCC[C@H](CNc2nc(-c3c[nH]c4ncc(Cl)cc34)ncc2F)C1 | 400 | 540 | 300 |  |  |  |  |  |  | 
CCc1cnc2[nH]cc(-c3ncc(F)c(N[C@H]4CCC[C@@H](NC(=O)N5CCOCC5)C4)n3)c2c1 | 25 | 260 |  |  |  |  |  |  |  | 
O=C(N[C@@H]1CCC[C@H](Nc2nc(-c3c[nH]c4ncccc34)ncc2F)C1)N1CCOCC1 | 98 | 200 |  |  |  |  |  |  |  | 
O=C(O)[C@H]1[C@H]2CC[C@H](C2)[C@@H]1Nc1nc(-c2c[nH]c3ncc(Cl)cc23)ncc1F (racemic) | < 2 | 6 | < 2 |  |  |  |  |  |  | 
N[C@@H]1CCCC[C@H]1Nc1nc(-c2c[nH]c3ncc(Cl)cc23)ncc1F | > 20000 |  | 4900 |  |  |  |  |  |  | 
COCC[C@]1(C(=O)O)CCCC[C@@H]1Nc1nc(-c2c[nH]c3ncc(Cl)cc23)ncc1F (racemic) | 18 | 90 | 9 |  |  |  |  |  |  | 
O=C(O)[C@H]1[C@@H]2CC[C@@H](C2)[C@@H]1Nc1nc(-c2c[nH]c3ncc(Cl)cc23)ncc1F (racemic) | 8 | 21 | < 2 |  |  |  |  |  |  | 
NC(=O)[C@H]1CCCC[C@@H]1Nc1nc(-c2c[nH]c3ncc(Cl)cc23)ncc1F (racemic) |  | 3130 | 30 |  |  |  |  |  |  | 
CC(O)C(=O)N[C@@H]1CCC[C@H](Nc2nc(-c3c[nH]c4ncc(Cl)cc34)ncc2F)C1 (stereo partly drawn) | 86 | 240 | 400 |  |  |  |  |  |  | 
Fc1cnc(-c2c[nH]c3ncc(Cl)cc23)nc1NC1CCCNC1 (stereo not drawn) | 1870 |  |  |  |  |  |  |  |  | 
Cn1cncc1C(=O)N[C@@H]1CCC[C@H](Nc2nc(-c3c[nH]c4ncc(Cl)cc34)ncc2F)C1 | 2 | 3 | 20 |  |  |  |  |  |  | 
CN(C)C(=O)N[C@@H]1CCC[C@H](Nc2nc(-c3c[nH]c4ncc(F)cc34)ncc2F)C1 | 2 | 6 | 400 |  |  |  |  |  |  | 
Fc1cnc(-c2c[nH]c3ncc(Cl)cc23)nc1NC1CCCCC1 | 1640 | 2370 | 300 |  |  |  |  |  |  | 
Cn1cncc1C(=O)N[C@@H]1CCC[C@H](Nc2nc(-c3c[nH]c4ncc(F)cc34)ncc2F)C1 | 2 | 5 | 90 | 22 | 120 | 3700 | 600 | 100 | 19000 | 13000
O=C(NC1CCOCC1)N[C@@H]1CCC[C@H](Nc2nc(-c3c[nH]c4ncc(F)cc34)ncc2F)C1 | 60 | 160 | 400 |  |  |  |  |  |  | 

Structure (SMILES) | EC50 (Influenza A virus [1]) [nM] | EC90 (Influenza A virus [2]) [nM] | Kd [3] [nM] | clearance [4] [mL/min/kg] | half-life [5] [min] | AUC [6] [ng·h/mL] | Cmax [7] [ng/mL] | bioavailability [8] [%] | AUC [9] [ng·h/mL] | Cmax [10] [ng/mL]
O=C(N[C@@H]1CCC[C@H](Nc2nc(-c3c[nH]c4ncc(C(F)(F)F)cc34)ncc2F)C1)N1CCOCC1 | 3 | 3 |  | 81 |  |  |  |  |  | 
C[C@]1(C(=O)O)CCCC[C@@H]1Nc1nc(-c2c[nH]c3ncc(F)cc23)ncc1F | 18 | 140 | < 2 |  |  |  |  |  |  | 
CN(C)c1cnc2[nH]cc(-c3ncc(F)c(N[C@H]4CCC[C@@H](NC(=O)N5CCOCC5)C4)n3)c2c1 | 1260 | > 3000 |  |  |  |  |  |  |  | 
COc1cnc2[nH]cc(-c3ncc(F)c(N[C@H]4CCC[C@@H](NC(=O)N5CCOCC5)C4)n3)c2c1 | 95 | 170 |  |  |  |  |  |  |  | 
O=C(O)[C@H]1CCCC[C@@H]1Nc1nc(-c2c[nH]c3ncc(Cl)cc23)ncc1F (racemic) | 134 | 187 | < 2 | 16 | 60 | 200 | 30 | 7 |  | 
Fc1cnc(-c2c[nH]c3ncc(Cl)cc23)nc1NC1CCCC1 | > 20000 | > 10000 | 700 |  |  |  |  |  |  | 
COCC(=O)N[C@@H]1CCC[C@H](Nc2nc(-c3c[nH]c4ncc(Cl)cc34)ncc2F)C1 | 44 | 20 | 70 |  |  |  |  |  |  | 
COCCC(=O)N1CCC[C@H](Nc2nc(-c3c[nH]c4ncc(Cl)cc34)ncc2F)C1 | 13 | 320 | 100 | 88 | 42 |  |  |  |  | 
C[C@H](Nc1nc(-c2c[nH]c3ncc(Cl)cc23)ncc1F)C(=O)N(C)C | 510 | 1130 | 100 |  |  |  |  |  |  | 
Cc1cnc2[nH]cc(-c3ncc(F)c(N[C@H]4CCC[C@@H](NC(=O)N5CCOCC5)C4)n3)c2c1 | 10 | 13 |  | 78 |  |  |  |  |  | 
COCC(=O)N[C@@H]1CCC[C@H](Nc2nc(-c3c[nH]c4ncc(F)cc34)ncc2F)C1 | 45 | 90 | 200 |  |  |  |  |  |  | 
O=C(O)[C@H]1C2CCC(CC2)[C@@H]1Nc1nc(-c2c[nH]c3ncc(Cl)cc23)ncc1F | 1 | 1 | < 5 | 32 | 234 | 300 | 30 | 24 | 10000 | 3700
O=C(N[C@@H]1CCC[C@H](Nc2nc(-c3c[nH]c4ncc(F)cc34)ncc2F)C1)N1CCOCC1 | 4 | 12 | 400 | 22 | 102 | 1100 | 200 | 46 | 180000 | 18200
CC(=O)N[C@H]1CCCC[C@@H]1Nc1nc(-c2c[nH]c3ncc(Cl)cc23)ncc1F | 44 | 1460 | 100 |  |  |  |  |  |  | 
CC(=O)N[C@@H]1CCC[C@H](Nc2nc(-c3c[nH]c4ncc(Cl)cc34)ncc2F)C1 | 36 | 25 | 70 |  |  |  |  |  |  | 
O=C(CN1CCOCC1)N[C@@H]1CCC[C@H](Nc2nc(-c3c[nH]c4ncc(Cl)cc34)ncc2F)C1 | 100 | 380 | 200 |  |  |  |  |  |  | 
OC[C@H](O)CN1CCC[C@H](Nc2nc(-c3c[nH]c4ncc(Cl)cc34)ncc2F)C1 | 270 | 360 | 400 | 56 | 138 |  |  |  | 6500 | 1200
CS(=O)(=O)N1CCCC[C@@H]1CNc1nc(-c2c[nH]c3ncc(Cl)cc23)ncc1F | 660 | 540 | 100 | 152 | 24 |  |  |  |  | 
CC(=O)c1cnc2[nH]cc(-c3ncc(F)c(N[C@H]4CCC[C@@H](NC(=O)N5CCOCC5)C4)n3)c2c1 | > 10000 | > 3000 |  |  |  |  |  |  |  | 
